Assay results published in ChEMBL document CHEMBL5058577, “EUbOPEN Chemogenomics Library 2 (Multiplex)” (2022).

System: U2OS
Test: Multiplex assay against U2OS
Format: toxicity, cell-based
Conditions: human
Summary of the method: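 On a CQ1 microscope at 37°C and 5% CO2, live cells were imaged after compound addition. They had been stained at seeding with Hoechst33342, BioTracker Green Microtubule Cytoskeleton Dye, MitoTracker Red and Annexin V Alexa Fluor 680. CellPathfinder machine-learning gating assigned cells to Hoechst high-intensity objects or normal cells, normal cells to healthy, pyknosed or fragmented nuclei, and pyknosed cells to mitotic or apoptotic. Tubulin, mitochondrial-mass and membrane-permeability phenotypes are per cents of healthy-nucleus cells.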

[1] = 12 h, 1 µM, compound concentration 1 uM, replicate 1
[2] = 12 h, 1 µM, compound concentration 1 uM, replicate 2
[3] = 12 h, 10 µM, compound concentration 10 uM, replicate 1
[4] = 12 h, 10 µM, compound concentration 10 uM, replicate 2
[5] = 24 h, 1 µM, compound concentration 1 uM, replicate 1
[6] = 24 h, 1 µM, compound concentration 1 uM, replicate 2
[7] = 24 h, 10 µM, compound concentration 10 uM, replicate 1
[8] = 24 h, 10 µM, compound concentration 10 uM, replicate 2
[9] = 48 h, 1 µM, compound concentration 1 uM, replicate 1
[10] = 48 h, 1 µM, compound concentration 1 uM, replicate 2
[11] = 48 h, 10 µM, compound concentration 10 uM, replicate 1
[12] = 48 h, 10 µM, compound concentration 10 uM, replicate 2

## O=C1COc2nccc(-c3ccccc3F)c2CN1Cc1cc(C(F)(F)F)cc(C(F)(F)F)c1
[1]
  Population Apoptotic (%): 52%
  Population Fragmented Nuclei (%): 19%
  Population Healthy Nuclei (%): 72%
  Population Hoechst High Intensity Objects (%): 4%
  Population Membrane Permeable-Phenotype (%): 6%
  Population Mitochondria Different-Phenotype (%): 2%
  Population Mitotic Cells (%): 47%
  Population Normal (%): 95%
  Population Pyknosed Nuclei (%): 8%
  Population Tubulin-Different-Phenotype (%): 4%
  Total Cell Count: 252
[2]
  Population Apoptotic (%): 77%
  Population Fragmented Nuclei (%): 23%
  Population Healthy Nuclei (%): 67%
  Population Hoechst High Intensity Objects (%): 2%
  Population Membrane Permeable-Phenotype (%): 15%
  Population Mitochondria Different-Phenotype (%): 9%
  Population Mitotic Cells (%): 22%
  Population Normal (%): 97%
  Population Tubulin-Different-Phenotype (%): 11%
  Total Cell Count: 108
[3]
  Population Apoptotic (%): 70%
  Population Fragmented Nuclei (%): 36%
  Population Healthy Nuclei (%): 47%
  Population Hoechst High Intensity Objects (%): 3%
  Population Membrane Permeable-Phenotype (%): 25%
  Population Mitochondria Different-Phenotype (%): 27%
  Population Mitotic Cells (%): 29%
  Population Normal (%): 96%
  Population Pyknosed Nuclei (%): 16%
  Population Tubulin-Different-Phenotype (%): 25%
  Total Cell Count: 200
[4]
  Population Apoptotic (%): 100%
  Population Fragmented Nuclei (%): 16%
  Population Healthy Nuclei (%): 76%
  Population Hoechst High Intensity Objects (%): 5%
  Population Membrane Permeable-Phenotype (%): 17%
  Population Mitochondria Different-Phenotype (%): 23%
  Population Mitotic Cells (%): 0%
  Population Normal (%): 94%
  Population Pyknosed Nuclei (%): 7%
  Population Tubulin-Different-Phenotype (%): 13%
  Total Cell Count: 112
[5]
  Population Apoptotic (%): 86%
  Population Fragmented Nuclei (%): 17%
  Population Healthy Nuclei (%): 74%
  Population Hoechst High Intensity Objects (%): 3%
  Population Membrane Permeable-Phenotype (%): 8%
  Population Mitochondria Different-Phenotype (%): 3%
  Population Mitotic Cells (%): 13%
  Population Normal (%): 96%
  Population Pyknosed Nuclei (%): 8%
  Population Tubulin-Different-Phenotype (%): 3%
  Total Cell Count: 291
[6]
  Population Apoptotic (%): 83%
  Population Fragmented Nuclei (%): 18%
  Population Healthy Nuclei (%): 76%
  Population Hoechst High Intensity Objects (%): 4%
  Population Membrane Permeable-Phenotype (%): 12%
  Population Mitochondria Different-Phenotype (%): 7%
  Population Mitotic Cells (%): 16%
  Population Normal (%): 95%
  Population Pyknosed Nuclei (%): 5%
  Population Tubulin-Different-Phenotype (%): 5%
  Total Cell Count: 121
[7]
  Population Apoptotic (%): 58%
  Population Fragmented Nuclei (%): 36%
  Population Healthy Nuclei (%): 43%
  Population Hoechst High Intensity Objects (%): 5%
  Population Membrane Permeable-Phenotype (%): 21%
  Population Mitochondria Different-Phenotype (%): 22%
  Population Mitotic Cells (%): 41%
  Population Normal (%): 94%
  Population Pyknosed Nuclei (%): 19%
  Population Tubulin-Different-Phenotype (%): 17%
  Total Cell Count: 210
[8]
  Population Apoptotic (%): 100%
  Population Fragmented Nuclei (%): 21%
  Population Healthy Nuclei (%): 70%
  Population Membrane Permeable-Phenotype (%): 13%
  Population Mitochondria Different-Phenotype (%): 19%
  Population Mitotic Cells (%): 0%
  Population Pyknosed Nuclei (%): 8%
  Population Tubulin-Different-Phenotype (%): 7%
  Total Cell Count: 126
[9]
  Population Apoptotic (%): 84%
  Population Fragmented Nuclei (%): 16%
  Population Healthy Nuclei (%): 74%
  Population Hoechst High Intensity Objects (%): 3%
  Population Membrane Permeable-Phenotype (%): 5%
  Population Mitochondria Different-Phenotype (%): 3%
  Population Mitotic Cells (%): 15%
  Population Normal (%): 96%
  Population Pyknosed Nuclei (%): 9%
  Population Tubulin-Different-Phenotype (%): 3%
  Total Cell Count: 425
[10]
  Population Apoptotic (%): 76%
  Population Fragmented Nuclei (%): 19%
  Population Healthy Nuclei (%): 69%
  Population Membrane Permeable-Phenotype (%): 8%
  Population Mitochondria Different-Phenotype (%): 5%
  Population Mitotic Cells (%): 23%
  Population Pyknosed Nuclei (%): 10%
  Total Cell Count: 166
[11]
  Population Apoptotic (%): 61%
  Population Fragmented Nuclei (%): 35%
  Population Healthy Nuclei (%): 46%
  Population Hoechst High Intensity Objects (%): 4%
  Population Membrane Permeable-Phenotype (%): 20%
  Population Mitochondria Different-Phenotype (%): 17%
  Population Mitotic Cells (%): 38%
  Population Normal (%): 95%
  Population Pyknosed Nuclei (%): 17%
  Population Tubulin-Different-Phenotype (%): 11%
  Total Cell Count: 236
[12]
  Population Apoptotic (%): 85%
  Population Fragmented Nuclei (%): 25%
  Population Healthy Nuclei (%): 60%
  Population Membrane Permeable-Phenotype (%): 12%
  Population Mitochondria Different-Phenotype (%): 12%
  Population Mitotic Cells (%): 14%
  Population Pyknosed Nuclei (%): 14%
  Population Tubulin-Different-Phenotype (%): 3%
  Total Cell Count: 151
